# Laboratory results published in ChEMBL document CHEMBL1131017, “Synthesis and evaluation of peptidyl Michael acceptors that inactivate human rhinovirus 3C protease and inhibit virus replication” (J Med Chem, 1998).
# Non-standard residues stand in square brackets, D forms with d. Residues, ends and D or L forms follow the SMILES beside them. ξ: configuration not given here. *: point of attachment. X1 = COC(=O)/C=C/[C@H](CCC(N)=O)N*; ξE = NC(CCC(=O)O)C(=O)O; Boc = CC(C)(C)OC(=O)*; OtBu = CC(C)(C)O*
# Experiments:
# HeLa = assay: Antiviral activity measured in cell culture assay, inhibiting plaque formation by 50% at subumolar concentrations.; type: functional, cell-based; conditions: Homo sapiens
# Procedure, shortened: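 HeLa monolayers (confluent) were infected with HRV-14 at 100 PFU/plate. After 30 min adsorption they were overlaid with maintenance medium containing 0.5% agarose plus compound at various concentrations, then held 48 h at 35 °C. Cells were formalin-fixed and crystal violet-stained. Duplicate plaque counts were converted to percent of control and the IC50 interpolated. Runs were repeated 2–3 times, the highest interpolated IC50 reported, and enviroxime was included as control.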
# [1] = molecular target: T1, Human rhinovirus A protease (Human rhinovirus sp.) (UniProt Q4U254); assay: Percent inhibition of HRV-14 3C protease was measured at a concentration of 1 ug/mL
# T1 sequence (whole entry): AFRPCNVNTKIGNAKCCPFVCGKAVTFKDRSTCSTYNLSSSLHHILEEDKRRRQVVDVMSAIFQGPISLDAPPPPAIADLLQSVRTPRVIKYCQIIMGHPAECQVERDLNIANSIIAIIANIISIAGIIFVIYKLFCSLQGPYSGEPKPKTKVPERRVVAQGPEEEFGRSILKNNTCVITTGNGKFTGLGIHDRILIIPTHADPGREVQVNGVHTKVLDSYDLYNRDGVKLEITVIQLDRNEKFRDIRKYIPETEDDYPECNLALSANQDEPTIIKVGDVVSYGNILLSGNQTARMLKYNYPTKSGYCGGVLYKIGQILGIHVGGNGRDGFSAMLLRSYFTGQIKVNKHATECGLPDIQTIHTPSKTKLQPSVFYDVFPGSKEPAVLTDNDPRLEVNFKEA
# [2] = molecular target: T1, Human rhinovirus A protease (Human rhinovirus sp.); assay: Percent inhibition of HRV-14 3C protease was measured at a concentration of 100 ug/mL(average of duplicates which agreed within +/- 10%)
# [3] = molecular target: T1, Human rhinovirus A protease (Human rhinovirus sp.); assay: Percent inhibition of HRV-14 3C protease was measured at a concentration of 5 ug/mL (average of duplicates which agreed within +/- 10%)
SMILES,IC50 (HeLa),inhibition [1],inhibition [2],inhibition [3]
COC(=O)/C=C/[C@H](CCC(N)=O)NC(=O)[C@H](Cc1ccccc1)NC(=O)[C@H](CC(C)C)NC(=O)[C@@H](NC(=O)OC(C)(C)C)C(C)C,0.74 µg/mL,100%,–,–
CCOC(=O)/C=C/C(CCC(N)=O)NC(=O)C(Cc1ccccc1)NC(=O)OC(C)(C)C (stereo not given),> 10 µg/mL,–,39%,–
COC(=O)/C=C/C(CCC(N)=O)NC(=O)OC(C)(C)C (stereo not given),–,–,18%,–
COC(=O)/C=C/[C@H](CCC(N)=O)NC(=O)[C@H](Cc1ccccc1)NC(=O)[C@H](CC(C)C)NC(=O)[C@@H](NC(=O)C(CCC(=O)OC(C)(C)C)NC(=O)OC(C)(C)C)C(C)C (stereo not given in full) (Boc-[ξE](OtBu)VLF-X1),4.5 µg/mL,100%,–,–
COC(=O)/C=C/C(CCC(N)=O)NC(=O)C(Cc1ccccc1)NC(=O)OC(C)(C)C (stereo not given),> 10 µg/mL,–,42%,–
COC(=O)/C=C/[C@H](CCC(N)=O)NC(=O)[C@H](Cc1ccccc1)NC(=O)[C@H](CC(C)C)NC(=O)[C@@H](NC(=O)[C@@H](N)CCC(=O)O)C(C)C,> 10 µg/mL,–,–,–
COC(=O)/C=C/C(CCC(N)=O)NC(=O)C(Cc1ccccc1)NC(=O)OCc1ccccc1 (stereo not given),3.2 µg/mL,–,–,51%
NC(=O)CCC(/C=C/S(=O)(=O)c1ccccc1)NC(=O)C(Cc1ccccc1)NC(=O)OCc1ccccc1 (stereo not given),> 10 µg/mL,–,42%,–
COC(=O)/C=C/[C@H](CCC(N)=O)NC(=O)[C@H](Cc1ccccc1)NC(=O)[C@H](CC(C)C)NC(=O)[C@H](NC(=O)[C@@H](N)CCC(=O)O)C(C)C,–,100%,–,–
COC(=O)/C=C/[C@H](CCC(N)=O)NC(=O)[C@H](Cc1ccccc1)NC(=O)[C@H](CC(C)C)NC(=O)[C@@H](NC(=O)OCc1ccccc1)C(C)C,0.93 µg/mL,100%,–,–
CCOC(=O)/C=C/C(CCC(N)=O)NC(=O)OC(C)(C)C (stereo not given),> 10 µg/mL,–,27%,–
CCOC(=O)/C=C/C(CCC(N)=O)NC(=O)OCc1ccccc1 (stereo not given),> 10 µg/mL,–,18%,–
CC(C)C[C@H](NC(=O)[C@@H](NC(=O)OC(C)(C)C)C(C)C)C(=O)N[C@@H](Cc1ccccc1)C(=O)N[C@H](/C=C/C(=O)O)CCC(N)=O,> 10 µg/mL,43%,–,–
CCOC(=O)/C=C/[C@H](CCC(N)=O)NC(=O)[C@H](Cc1ccccc1)NC(=O)[C@H](CC(C)C)NC(=O)[C@@H](NC(=O)OC(C)(C)C)C(C)C,0.41 µg/mL,100%,–,–
